The target in assay [1] is T1, GABA-A receptor; anion channel (Bos taurus) (UniProt P10063+P08220+P20237+P08219+P10064+P22300). The assay is described as follows: (§1) In vitro inhibition of [3H]flunitrazepam binding to GABA-A benzodiazepine receptor of bovine cerebral cortical membranes at 10 uM. In a few lines:
(§2)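 Bovine cortex membranes (sucrose homogenate, 50 000g pellet, frozen and washed to remove endogenous GABA) in 50 mM Tris-HCl pH 7.4; 0.4 mg protein incubated 90 min at 0 °C with 0.2 nM [3H]flunitrazepam, filtered, counted. Nonspecific binding with 10 μM diazepam. Single test concentration 10 μM, or 1 μM where insoluble; mean ± SEM of five determinations.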

The target in assay [2] is GABA-A receptor; anion channel. The description is as §1. The arrangement: species or system Bos taurus. Put shortly: as §2
Assay [3] concerns the target T1, GABA-A receptor; anion channel (Bos taurus). The assay is described as follows: Relative binding to GABA-A receptor in the presence and absence of GABA (GABA shift), Ki(-GABA)/Ki(+GABA). Format: protein-complex assay. In a few lines: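 Same [3H]flunitrazepam (0.2 nM, 0 °C, 90 min) binding with GABA-depleted washed bovine cortical membranes. IC50 from log-probit analysis of 6–8 concentrations in triplicate, measured with and without 10 μM GABA; Ki by Cheng–Prusoff (Kd 1.8 nM). Ratio = Ki without GABA / Ki with GABA; Ki means ± SEM of three determinations.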

For assay [4] the target is unchanged. Nature of the assay: In vitro inhibition of specific binding of [3H]flunitrazepam to benzodiazepine receptor in bovine cerebral cortex membrane at a concentration of 10 uM. The format is cell membranes. In a few lines:
as §2

Assay [5] concerns Mus musculus. The assay is described as follows: In vivo ip dose to induce convulsions in mice treated with subconvulsant PTZ (40 mg/kg) (NE=no effect). The format is functional, organism-based. Put shortly: (§3)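 Groups of 10 mice given graded doses ip (0.1 mL) suspended in 1% carboxymethylcellulose vehicle, or vehicle alone; PTZ given 30 min later at 80 mg/kg (anticonvulsant test) or 40 mg/kg subconvulsant (proconvulsant test). Proconvulsant value: dose inducing convulsions in 50% of mice. Highest dose tested 250 mg/kg.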

In assay [6] the test system is Mus musculus. The assay is described as follows: In vivo ip dose to antagonize Diazepam (2.5 mg/kg) anticonvulsant effect in mice treated with 80 mg/kg PTZ (NE=no effect). Format: functional, organism-based. Also noted: dose 80 mg/kg. Put shortly: (§4)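 Groups of 10 mice received diazepam 2.5 mg/kg ip, then 10 min later graded ip doses of compound or vehicle; PTZ 80 mg/kg given 15 min after compound. Value: dose antagonizing diazepam's anticonvulsant effect in 50% of mice. Highest dose tested 250 mg/kg.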

Assay [7] has as its system Mus musculus. Nature of the assay: Anticonvulsant activity in mice on ip dose before 80 mg/kg of PTZ (NE=no effect). The format is functional, organism-based. The arrangement: dose 80 mg/kg. Put shortly: as §3
Assay [8] deals with Mus musculus. The assay is described as follows: In vivo ip dose to induce convulsions in mice treated with subconvulsant PTZ (40 mg/kg). Format: functional. In a few lines: as §3
The subject of assay [9] is Mus musculus. Nature of the assay: In vivo ip dose to antagonize Diazepam (2.5 mg/kg) anticonvulsant effect in mice treated with 80 mg/kg PTZ. The format is functional. Conditions: route intraperitoneal. Put shortly:
as §4

For assay [10], the target named is T1, GABA-A receptor; anion channel (Bos taurus). Nature of the assay: In vitro inhibition of [3H]flunitrazepam binding to GABA-A benzodiazepine receptor of bovine cerebral cortical membranes at 1 uM. Put shortly: as §2

Experimental findings from ChEMBL document CHEMBL1126078, “Benzodiazepine receptor affinity and interaction of some N-(indol-3-ylglyoxylyl)amine derivatives” (J Med Chem, 1992) are described below.

The term inhibition denotes the relative decrease from the control value, in per cent. The low end stands for a weak effect, the high end for a strong effect. For orientation: Ki means a measure of affinity in units of concentration, obtained from inhibition or displacement. A word on the ED50: it is the dose that gives a 50% effect, or the effect in half of the subjects.

Calls of active or inactive are those of the source. The calls are words filed in the database; no cut-off is given here.

The compound `O=C(NCCc1ccc(O)c(O)c1)C(=O)c1c[nH]c2ccccc12` yielded an inhibition in assay [1] of 68%. The affinity in assay [2], expressed as Ki, was 4200 nM. Besides, the Ratio in [3] was 0.92.
`COc1cccc(CCNC(=O)C(=O)c2c[nH]c3ccc([N+](=O)[O-])cc23)c1` displayed an inhibition in assay [4] of 25%.
As to `COc1ccc(CCNC(=O)C(=O)c2cn(C)c3ccccc23)cc1OC`, in assay [4], the inhibition turned out to be 51%.
As for `O=C(NCCc1c[nH]c2ccccc12)C(=O)c1c[nH]c2ccccc12`, the inhibition in assay [4] was 83%. This compound also registered a Ki in [2] of 1500 nM. Moreover, the Ratio in [3] was found to be 1.
For the compound `O=C(NCCc1ccc(O)c(O)c1)C(=O)c1c[nH]c2ccc(Br)cc12`, in [1], the inhibition turned out to be 85%. Also, in assay [2], the Ki came out at 1200 nM. The Ratio in assay [3] was determined as 0.7.
Turning to `COc1ccc(CCNC(=O)C(=O)c2c[nH]c3ccc([N+](=O)[O-])cc23)cc1OC`, in assay [3], the Ratio is 1.
Turning to `Cn1cc(C(=O)C(=O)NCCc2ccc(Cl)cc2)c2ccccc21`, the inhibition in assay [1] worked out at 25%.
`Cn1cc(C(=O)C(=O)NCCc2ccc(O)cc2)c2ccccc21`: the inhibition in assay [4] was 58%.
On to `O=C(NCCc1ccccc1)C(=O)c1c[nH]c2ccccc12`, for which the ED50 entry in assay [5] and in [6] was “inactive” in each case. In addition, in assay [7], the outcome was inactive. Besides, the inhibition in assay [4] came to 94%. The same compound came in with a Ki in assay [2] of 380 nM. In addition, in assay [3], the Ratio was 1.3.
As for `O=C(NCCc1ccc(O)cc1)C(=O)c1c[nH]c2ccccc12`, the inhibition in assay [4] was found to be 82%. This compound also registered a Ki in assay [2] of 2400 nM. The Ratio in assay [3] turned out to be 0.7.
`O=C(NCCc1ccc(Cl)cc1)C(=O)c1c[nH]c2ccccc12` registered a Ki in [2] of 340 nM. Also, the Ratio in [3] was determined as 1.2.
`O=C(NCCc1c[nH]c2ccccc12)C(=O)c1c[nH]c2ccc(Br)cc12` yielded an inhibition in [4] of 62%.
For `O=C(NCCc1ccc(O)c(O)c1)C(=O)c1c[nH]c2ccc([N+](=O)[O-])cc12`, the results for the ED50 in [8] and in [9] were 100 mg/kg and 75 mg/kg, respectively. In [7], the outcome was inactive. For the same compound, the inhibition in assay [1] amounted to 100%. This compound also came in with a Ki in assay [2] of 280 nM. The Ratio in [3] is 0.64.
Regarding `O=C(NCCc1ccc(O)c(O)c1)C(=O)c1c[nH]c2ccc(Cl)cc12`, the inhibition in assay [1] turned out to be 90%. The affinity in [2] corresponds to a Ki of 1000 nM. Further, the Ratio in assay [3] was found to be 0.52.
As for `O=C(NCCc1ccccc1)C(=O)c1c[nH]c2ccc([N+](=O)[O-])cc12`, the inhibition in assay [10] is 39%.
Compound `O=C(NCCc1ccc(Cl)cc1)C(=O)c1c[nH]c2ccc([N+](=O)[O-])cc12` registered an inhibition in assay [4] of 0%.
Same read-out and setting: for `COc1ccc(CCNC(=O)C(=O)c2cn(C)c3ccccc23)cc1` the value was 67%.
Consider `O=C(NCCc1ccc(O)cc1)C(=O)c1c[nH]c2ccc([N+](=O)[O-])cc12`, for which the results for the ED50 in [8] and in assay [9] were 75 mg/kg and 50 mg/kg, respectively. Further, the outcome in assay [7] was inactive. Moreover, the inhibition in [4] amounted to 100%. In [2], this compound gave a Ki of 350 nM. In [3], the Ratio amounted to 0.7.
As for `COc1ccc(CCNC(=O)C(=O)c2c[nH]c3ccc(Cl)cc23)cc1OC`, in assay [4], the inhibition turned out to be 94%. Besides, the affinity in assay [2] corresponds to a Ki of 700 nM. The Ratio in assay [3] came to 1.3.
In assay [4], `COc1ccc(CCNC(=O)C(=O)c2c[nH]c3ccccc23)cc1OC` displayed an inhibition of 96%. Besides, in [2], the Ki amounted to 510 nM. Besides, in assay [3], the Ratio was 1.3.
Regarding `CN1C(=O)CN=C(c2ccccc2)c2cc(Cl)ccc21` [DIAZEPAM], the Ki in assay [2] is 10 nM. Moreover, the Ratio in assay [3] was 1.7.
`Cn1cc(C(=O)C(=O)NCCc2c[nH]c3ccccc23)c2ccccc21`: the inhibition in assay [4] amounted to 39%.
Take `Cn1cc(C(=O)C(=O)NCCc2ccccc2)c2ccccc21`: the inhibition in [4] was determined as 42%.
As to `O=C(NCCc1ccc(O)cc1)C(=O)c1c[nH]c2ccc(Cl)cc12`, in assay [4], the inhibition amounted to 83%. In addition, the Ki in assay [2] was found to be 2200 nM. For the same compound, the Ratio in [3] was 0.8.
`O=C(NCCc1ccc(Cl)cc1)C(=O)c1c[nH]c2ccc(Cl)cc12` yielded an inhibition in assay [4] of 4%.
In the case of `COc1ccc(CCNC(=O)C(=O)c2c[nH]c3ccccc23)cc1`, the ED50 result in [5] and in assay [6] was “inactive” each time. For the same compound, the outcome in assay [7] was inactive. Moreover, the inhibition in [4] is 97%. This compound yielded a Ki in assay [2] of 90 nM. Besides, the Ratio in assay [3] was determined as 1.3.
On to `O=C(NCCc1ccc(O)cc1)C(=O)c1c[nH]c2ccc(Br)cc12`, for which the inhibition in [4] turned out to be 75%. The compound further came in with a Ki in [2] of 2300 nM. Moreover, the Ratio in [3] was determined as 0.8.
`COc1ccc(CCNC(=O)C(=O)c2c[nH]c3ccc([N+](=O)[O-])cc23)cc1`: the inhibition in assay [4] was found to be 32%.
For the compound `O=C(NCCc1c[nH]c2ccccc12)C(=O)c1c[nH]c2ccc([N+](=O)[O-])cc12`, the inhibition in assay [4] was 90%. This compound came in with a Ki in assay [2] of 350 nM. In [3], the Ratio is 0.65.
Consider `Cn1cc(C(=O)C(=O)NCCc2ccc(O)c(O)c2)c2ccccc21`, for which, in assay [1], the inhibition was 17%.
Regarding `COc1cccc(CCNC(=O)C(=O)c2c[nH]c3ccccc23)c1`, the inhibition in [4] came to 97%. In [2], this compound registered a Ki of 85 nM. Further, the Ratio in [3] is 1.2.
As to `O=C(NCCc1ccccc1)C(=O)c1c[nH]c2ccc(Cl)cc12`, the inhibition in assay [4] stood at 25%.
`CCOC(=O)c1ncn2c1CN(C)C(=O)c1cc(F)ccc1-2` [FLUMAZENIL] registered a Ki in assay [2] of 0.38 nM. In addition, in assay [3], the Ratio worked out at 1.
Compound `O=C(NCCc1c[nH]c2ccccc12)C(=O)c1c[nH]c2ccc(Cl)cc12` came in with an inhibition in [4] of 70%.
